Activity calls are given as the source filed them. The rule behind the calls is not given here.
Key:
Influenza A virus [1] = assay: Inhibition of viral protein synthesis in Influenza A virus (A/WSN/33) infected in MDCK cells assessed as effect on HA protein level at 10 uM measured up to 9 hrs post infection by Western blot analysis; format: functional, organism-based; conditions: A/WSN/1933(H1N1)
How it was run: (§1)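 MDCK cells (5 × 10^5/well) infected with A/WSN/33 at MOI 0.1, washed twice, then held in E0 with or without 10 μM compound. Lysed in Triton X-100/deoxycholate buffer, equal protein separated by SDS-PAGE, and immunoblotted for viral proteins with GAPDH as loading control. Time-course harvests up to 9 h pi.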

Influenza A virus [2] = assay: Antiviral activity against Influenza A virus (A/WSN/33) infected in MDCK cells at 10 uM added at 3 hrs to 9 hrs post infection and measured after 9 hrs by plaque assay; format: functional, organism-based; conditions: A/WSN/1933(H1N1)
How it was run: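 MDCK monolayers exposed to compound (1 or 10 μM) over windows of −3, −1, 0, 3 or 6 to 9 h pi. A/WSN/33 adsorbed at MOI 0.1 from −1 to 0 h, then removed with a PBS wash. Supernatant taken at 9 h pi and titred by plaque assay, normalised to virus-only (100%). Average of three independent experiments.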

[3] = Selectivity ratio of CC50 for MDCK cells to EC50 for Influenza A virus (A/WSN/33); format: toxicity; conditions: dog, read-out: Ratio CC50/EC50
How it was run: (§2)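 SI is calculated as CC50 (MDCK, 72 h MTT) divided by EC50 (72 h crystal-violet CPE assay in MDCK).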

Influenza A virus [4] = assay: Inhibition of viral RNA synthesis in Influenza A virus (A/WSN/33) infected in MDCK cells at 10 uM measured up to 9 hrs post infection by RT-qPCR analysis; format: functional, organism-based; conditions: A/WSN/1933(H1N1)
How it was run: (§3)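 MDCK monolayers (5 × 10^5/well) infected with A/WSN/33, then given 10 μM compound during or after infection. Total RNA extracted with TRIzol at 0, 3, 6 and 9 h pi. Viral RNA quantified by RT-qPCR with M1-specific primers, GAPDH used for quantitative standards. Representative of three independent experiments.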

[5] = Selectivity ratio of CC50 for human RD cells to EC50 for Enterovirus A71 TW/2231/1998; format: toxicity; conditions: read-out: Ratio CC50/EC50
How it was run: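 RD cells (2 × 10^4/well, DMEM 10% FBS, 16–24 h) infected with enterovirus at nine-fold TCID50 with compound, 72 h, 37 °C, 5% CO2. Cells were fixed in 4% paraformaldehyde, stained with 0.1% crystal violet, and EC50 taken by Reed–Muench. CC50 came from 72 h exposure of uninfected RD cells, MTT 3 h, A570, Reed–Muench. SI = CC50/EC50; three independent experiments.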

Influenza A virus [6] = assay: Inhibition of viral RNA synthesis in Influenza A virus (A/WSN/33) infected in MDCK cells assessed as effect on matrix protein 1 RNA level at 10 uM measured up to 9 hrs post infection by RT-qPCR analysis; format: functional, organism-based; conditions: A/WSN/1933(H1N1); how it was run: as §3
Influenza A virus [7] = assay: Inhibition of viral protein synthesis in Influenza A virus (A/WSN/33) infected in MDCK cells assessed as effect on NS1 protein level at 10 uM measured up to 9 hrs post infection by Western blot analysis; format: functional, organism-based; conditions: A/WSN/1933(H1N1); how it was run: as §1
[8] = Selectivity ratio of CC50 for MDCK cells to EC50 for pandemic Influenza A virus A/TW/2235/09 (H1N1) SO4; format: toxicity; conditions: dog, read-out: Ratio CC50/EC50
How it was run: (§4)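 MDCK cells (2 × 10^4/well, E10, 16–24 h) infected at nine-fold TCID50 with compound for 72 h, 37 °C, 5% CO2. Cells were fixed in 4% paraformaldehyde and stained with crystal violet; EC50 is from Reed–Muench. For CC50, cells had compound alone for 72 h, then MTT 3 h, DMSO, A570, Reed–Muench. SI = CC50/EC50; three independent experiments.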

[9] = Selectivity ratio of CC50 for MDCK cells to EC50 for Influenza A virus A/TW/00642/14; format: toxicity; conditions: dog, read-out: Ratio CC50/EC50; how it was run: as §4
Influenza A virus [10] = assay: Inhibition of viral protein sub-cellular distribution in Influenza A virus (A/WSN/33) infected in MDCK cells assessed as reduction in PA protein distribution to cytoplasm at 10 uM measured after 9 hrs post infection by IF-staining based microscopy; format: functional, organism-based; conditions: A/WSN/1933(H1N1)
How it was run: (§5)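 MDCK cells grown on coverslips (2 × 10^5/well, 16 h), infected at MOI 0.1 for 1 h, washed, then kept in E0 with test compound (1 or 10 μM) or LMB 10 nM; DMSO 0.05% as mock. Fixed at 9 h pi in 4% paraformaldehyde and immunostained for M1, NP, NS2 or PA (1:50), with Hoechst nuclear stain. Viewed by confocal microscopy at 63×. NP nuclear/cytoplasmic intensity ratio quantified; three independent experiments.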

[11] = Selectivity ratio of CC50 for MDCK cells to EC50 for Influenza A virus A/TW/3446/02 (H3N2); format: toxicity; conditions: dog, read-out: Ratio CC50/EC50; how it was run: as §4
Influenza A virus [12] = assay: Inhibition of viral protein synthesis in Influenza A virus (A/WSN/33) infected in MDCK cells assessed as effect on NP protein level at 10 uM measured up to 9 hrs post infection by Western blot analysis; format: functional, organism-based; conditions: A/WSN/1933(H1N1); how it was run: as §1
Influenza A virus [13] = assay: Antiviral activity against Influenza A virus A/TW/3446/02 (H3N2) infected in MDCK cells after 72 hrs by crystal violet-staining based assay; format: functional, organism-based
How it was run: (§6)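 Cells seeded at 2 × 10^4/well in E10 (DMEM, 10% FBS), 16–24 h at 37 °C/5% CO2, washed with DPBS, then infected at nine-fold TCID50 with or without serial compound concentrations. Influenza is run in MDCK and enterovirus/rhinovirus in RD. Incubated 72 h, fixed in 4% paraformaldehyde, stained with 0.1% crystal violet, and read for cell density. EC50 = 50% CPE inhibition by Reed–Muench; mean ± S.D. of at least three runs.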

MDCK = assay: Inhibition of CRM1 in MDCK cells infected with Influenza A virus (A/WSN/33) assessed as reduction in CRM1-mediated viral protein nuclear export by measuring reduction in NP protein distribution to cytoplasm at 10 uM measured after 9 hrs post infection by IF-staining based microscopy; format: cell-based; conditions: Canis lupus familiaris; how it was run: as §5
enterovirus D68 = assay: Antiviral activity against Enterovirus D68 TW/2795/2014 clade B3 infected in human RD cells after 72 hrs by crystal violet-staining based assay; format: functional, organism-based; conditions: Enterovirus D, TW/2795/2014 clade B3, RD; how it was run: as §6
[14] = Selectivity ratio of CC50 for MDCK cells to EC50 for Influenza A virus A/TW/01061/14; format: toxicity; conditions: dog, read-out: Ratio CC50/EC50; how it was run: as §4
Influenza A virus [15] = assay: Inhibition of viral protein sub-cellular distribution in Influenza A virus (A/WSN/33) infected in MDCK cells assessed as reduction in M1 protein distribution to cytoplasm at 10 uM measured after 9 hrs post infection by IF-staining based microscopy; format: functional, organism-based; conditions: A/WSN/1933(H1N1); how it was run: as §5
[16] = Selectivity ratio of CC50 for MDCK cells to EC50 for Influenza A virus A/TW/00482/13; format: toxicity; conditions: dog, read-out: Ratio CC50/EC50; how it was run: as §2
Influenza A virus [17] = assay: Inhibition of viral protein synthesis in Influenza A virus (A/WSN/33) infected in MDCK cells assessed as effect on M1 protein level at 10 uM measured up to 9 hrs post infection by Western blot analysis; format: functional, organism-based; conditions: A/WSN/1933(H1N1); how it was run: as §1

## C=C(CC(=O)Nc1ccc(F)cc1F)C(=O)Nc1ccc(F)cc1F
Influenza A virus [1]
  inhibition: inactive
Influenza A virus [2]
  Activity: Active
[3]
  selectivity ratio: 29.8
Influenza A virus [4]
  inhibition: inactive
[5]
  selectivity ratio: 16
Influenza A virus [6]
  inhibition: inactive
Influenza A virus [7]
  inhibition: inactive
[8]
  selectivity ratio: 36
[9]
  selectivity ratio: 25
Influenza A virus [10]
  inhibition: inactive
[11]
  selectivity ratio: 18
Influenza A virus [12]
  inhibition: inactive
Influenza A virus [13]
  EC50: 4.6 µM
MDCK
  inhibition: Active
Enterovirus D68
  EC50: > 50 µM
[14]
  selectivity ratio: 21
Influenza A virus [15]
  inhibition: inactive
[16]
  selectivity ratio: 22
Influenza A virus [17]
  inhibition: inactive
